What was measured:
[1] = system: Platelet; assay: (§1) Antiaggregatory activity in human platelet rich plasma assessed as inhibition of collagen-induced platelet aggregation preincubated 10 mins before collagen challenge; type: functional
Procedure, shortened: (§2)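 Platelet-rich plasma from citrated blood spun at 210g for 20 min. Compound in 0.5% DMSO vehicle preincubated 10 min, then submaximal collagen (0.8–1.5 μg/mL). Light-transmission aggregometry with stirring at 1000 rpm, 37 °C, recorded for 10 min. Read-out is % inhibition versus vehicle control; IC50 by nonlinear regression, else % inhibition at 300 μM top concentration. At least five experiments.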

[2] = as §1; type: functional; procedure, shortened: as §2
[3] = Chemical stability in acidic medium at pH 1 assessed as unchanged drug level at 0.5 mM after 3 hrs by RP-HPLC analysis; type: physicochemical; conditions: read-out: Stability
Procedure, shortened: (§3)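 A 0.5 mM acetonitrile solution (2 mL) is diluted to 10 mL with HCl (pH 1.0) or 50 mM phosphate buffer (pH 7.4) and held at 37 ± 0.5 °C. Aliquots are taken over time for RP-HPLC (C18 column, acetonitrile/water gradient with 0.1% TFA). Performed in triplicate.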

[4] = Metabolic stability in human serum assessed as half life at 250 uM by RP-HPLC analysis; type: ADME, cell-free
[5] = Chemical stability in phosphate buffer at pH 7.4 assessed as unchanged drug level at 0.5 mM after 3 hrs by RP-HPLC analysis; type: physicochemical; conditions: read-out: Stability; procedure, shortened: as §3
[6] = system: Aorta; assay: Vasodilatory activity in Wistar rat endothelium-denuded thoracic aortic ring assessed as inhibition of phenylephrine-induced contraction […]; type: functional, tissue-based
Procedure, shortened: (§4)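 Endothelium-denuded rat aorta strips are precontracted with phenylephrine. At the plateau, cumulative concentrations of test agent in DMSO are added. Relaxation is recorded isometrically and reported as EC50 ± SEM (μM). In a separate series, 1 μM ODQ is added 5 min before contraction, giving at least 30 min of preincubation before the vasodilator. At least five experiments.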

[7] = system: Aorta; assay: Vasodilatory activity in Wistar rat endothelium-denuded thoracic aortic ring assessed as inhibition of phenylephrine-induced contraction at 100 uM preincubated for 30 mins before phenylephrine addition in presence of 1 uM 1H-[1,2,4]oxadiazolo[4,3-a]quinoxalin-1-one; type: functional; parameters: scale not given: the % may be the effect or the level left
[8] = system: Aorta; assay: Vasodilatory activity in Wistar rat endothelium-denuded thoracic aortic ring assessed as inhibition of phenylephrine-induced contraction preincubated for […] in presence of 1 uM 1H-[1,2,4]oxadiazolo[4,3-a]quinoxalin-1-one; type: functional, tissue-based; procedure, shortened: as §4
[9] = system: Serum; assay: Metabolic stability in human serum assessed as maximal amount of aspirin released at 250 uM by RP-HPLC analysis; type: ADME, cell-free
[10] = system: Aorta; assay: Vasodilatory activity in Wistar rat endothelium-denuded thoracic aortic ring assessed as inhibition of phenylephrine-induced contraction at 30 uM preincubated for 30 mins before phenylephrine addition in presence of 1 uM 1H-[1,2,4]oxadiazolo[4,3-a]quinoxalin-1-one; type: functional; parameters: scale not given: the % may be the effect or the level left
[11] = Antiaggregatory activity in human platelet rich plasma assessed as inhibition of collagen-induced platelet aggregation at 300 uM preincubated 10 mins before collagen challenge; type: functional; procedure, shortened: as §2

SMILES	Activity [1]	IC50 [2]	remaining at 3 h, 500 µM [3]	half-life at 250 µM [4]	remaining at 3 h, 500 µM [5]	Activity [6]	EC50 [6]	Activity [7]	EC50 [8]	Activity [9]	Activity [10]	inhibition at 300 µM [11]
CC(=O)Oc1ccccc1C(=O)O [ASPIRIN]	Dose-dependent effect	54 µM	90%	63 min	90%							
O=C(O)CCCCCO[N+](=O)[O-]						Dose-dependent effect	8.3 µM	<50%				
O=C(O)c1ccc(OCCCO[N+](=O)[O-])cc1						Dose-dependent effect	0.62 µM		66 µM			
O=C(O)c1ccc(S(=O)(=O)CCCO[N+](=O)[O-])cc1						Dose-dependent effect	20 µM	<50%				
CC(=O)Oc1ccccc1C(=O)OCOC(=O)c1cccc(OCCCO[N+](=O)[O-])c1	Dose-dependent effect	100 µM	99%	1.4 min	98%	Dose-dependent effect	0.14 µM			48.3%	<50%	
O=C(O)c1cccc(CO[N+](=O)[O-])n1						Dose-dependent effect	12 µM	<50%				
CC(=O)Oc1ccccc1C(=O)OCOC(=O)CCCCCO[N+](=O)[O-]	Dose-dependent effect		99%	< 1 min	99%	Dose-dependent effect	1.2 µM			10.1%	<50%	17%
CC(=O)Oc1ccccc1C(=O)OCOC(=O)CCCCCCO[N+](=O)[O-]	Dose-dependent effect		99%	< 1 min	100%	Dose-dependent effect	1.6 µM			17.6%	<50%	29%
CC(=O)Oc1ccccc1C(=O)OCOC(=O)c1ccccc1OCCCO[N+](=O)[O-]	Dose-dependent effect	163 µM	99%	< 1 min	98%	Dose-dependent effect	4 µM			5%	<50%	
O=C(O)c1ccccc1OCCCO[N+](=O)[O-]						Dose-dependent effect	20 µM	<50%				
O=C(O)c1ccc(SCC(CO[N+](=O)[O-])O[N+](=O)[O-])cc1 (stereo not drawn)						Dose-dependent effect	0.27 µM		56 µM			
CC(=O)Oc1ccccc1C(=O)OCOC(=O)c1ccc(OCC(CO[N+](=O)[O-])O[N+](=O)[O-])cc1 (stereo not drawn)	Dose-dependent effect	140 µM	99%	5.4 min	99%	Dose-dependent effect	0.041 µM			22.4%	<50%	
O=C(O)c1cccc(OCCCO[N+](=O)[O-])c1						Dose-dependent effect	3.8 µM	<50%				
O=C(O)c1ccc(SCCCO[N+](=O)[O-])cc1						Dose-dependent effect	0.27 µM		53 µM			
O=C(O)c1ccc([S+]([O-])CCCO[N+](=O)[O-])cc1 (stereo not drawn)						Dose-dependent effect	6 µM	<50%				
O=C(O)CCCCCCO[N+](=O)[O-]						Dose-dependent effect	20 µM	<50%				
CC(=O)Oc1ccccc1C(=O)OCOC(=O)CCCC(CO[N+](=O)[O-])O[N+](=O)[O-] (stereo not drawn)	Dose-dependent effect		99%	< 1 min	99%	Dose-dependent effect	0.39 µM			10.6%	<50%	8.6%
O=C(O)c1ccc(OCC(CO[N+](=O)[O-])O[N+](=O)[O-])cc1 (stereo not drawn)						Dose-dependent effect	0.28 µM		67 µM			
CC(=O)Oc1ccccc1C(=O)OCOC(=O)c1ccc(CC(CO[N+](=O)[O-])O[N+](=O)[O-])cc1 (stereo not drawn)	Dose-dependent effect	97 µM	99%	3.4 min	99%	Dose-dependent effect	0.052 µM			34.2%	<50%	
CC(=O)Oc1ccccc1C(=O)OCOC(=O)c1ccc(CCCO[N+](=O)[O-])cc1	Dose-dependent effect	41 µM	98%	1.9 min	100%	Dose-dependent effect	0.075 µM			65.2%	<50%	
CC(=O)Oc1ccccc1C(=O)OCOC(=O)c1ccc(S(=O)(=O)CCCO[N+](=O)[O-])cc1	Dose-dependent effect	38 µM	98%	< 1 min	70%	Dose-dependent effect	0.36 µM			59.2%	<50%	
O=C(O)c1ccc(CCCO[N+](=O)[O-])cc1						Dose-dependent effect	0.51 µM	<50%				
CC(=O)Oc1ccccc1C(=O)OCOC(=O)c1ccc([S+]([O-])CCCO[N+](=O)[O-])cc1 (stereo not drawn)	Dose-dependent effect	72 µM	98%	< 1 min	90%	Dose-dependent effect	0.47 µM			70.7%	<50%	
CC(=O)Oc1ccccc1C(=O)OCOC(=O)c1ccc(OCCCO[N+](=O)[O-])cc1	Dose-dependent effect	138 µM	99%	3.4 min	99%	Dose-dependent effect	0.017 µM			39.8%	<50%	
CC(=O)Oc1ccccc1C(=O)OCOC(=O)CCCCC(CO[N+](=O)[O-])O[N+](=O)[O-] (stereo not drawn)	Dose-dependent effect		99%	< 1 min	99%	Dose-dependent effect	0.52 µM			9.8%	<50%	36%
O=C(O)c1ccc(CC(CO[N+](=O)[O-])O[N+](=O)[O-])cc1 (stereo not drawn)						Dose-dependent effect	0.33 µM	<50%				
CC(=O)Oc1ccccc1C(=O)OCOC(=O)c1cccc(CO[N+](=O)[O-])n1	Dose-dependent effect	20 µM	84%	< 1 min	60%	Dose-dependent effect	0.82 µM			58%	<50%	
CC(=O)Oc1ccccc1C(=O)OCOC(=O)c1ccc(SCC(CO[N+](=O)[O-])O[N+](=O)[O-])cc1 (stereo not drawn)	Dose-dependent effect	129 µM	98%	4.6 min	98%	Dose-dependent effect	0.1 µM			43%	<50%	
CC(=O)Oc1ccccc1C(=O)OC(C)OC(=O)c1ccc(SCCCO[N+](=O)[O-])cc1 (stereo not drawn)	Dose-dependent effect		98%	4.4 min	99%	Dose-dependent effect	0.14 µM			29.4%	<50%	27%
CC(=O)Oc1ccccc1C(=O)OCOC(=O)c1ccc(SCCCO[N+](=O)[O-])cc1	Dose-dependent effect	45 µM	99%	2.4 min	99%	Dose-dependent effect	0.15 µM			61.7%	<50%	
